Laboratory results from ChEMBL document CHEMBL1782013, “Discovery of Potent and Selective Inhibitors of Calcium-Dependent Protein Kinase 1 (CDPK1) from C. parvum and T. gondii” (ACS Med Chem Lett, 2010).
Calls of active or inactive are those of the source. The calls are words filed in the database; no cut-off is given here.

Columns and labels:
[1] = Cytotoxicity against human CRL8155 cells up to 10 uM after 48 to 72 hrs by alamar blue assay; assay type: cell-based
HCC 2998 = test: Cytotoxicity against human HCC2998 cells up to 10 uM after 48 to 72 hrs by alamar blue assay; assay type: cell-based
SF-539 = test: Cytotoxicity against human SF539 cells up to 10 uM after 48 to 72 hrs by alamar blue assay; assay type: cell-based
HL-60 = test: Cytotoxicity against human HL60 cells up to 10 uM after 48 to 72 hrs by alamar blue assay; assay type: cell-based
Cryptosporidium parvum [2] = test: Antiparasitic activity against Cryptosporidium parvum sporozoites infected in human HCT8 cells assessed as reduction of parasites level treated 1 hr after infection measured after 24 hrs; assay type: functional, organism-based; details: HCT-8
Procedure, shortened: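 HCT-8 human intestinal cells infected with C. parvum sporozoites at a 1:1 ratio of HCT-8 cells to sporozoites. Cultures were exposed to a range of inhibitor concentrations starting 1 h after infection. Parasite numbers were counted after 24 h of infection.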

Cryptosporidium parvum [3] = test: Antiparasitic activity against Cryptosporidium parvum sporozoites infected in human HCT8 cells assessed as reduction of parasites level treated immediately after infection measured after 24 hrs; assay type: functional, organism-based; details: HCT-8
Procedure, shortened: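 Human intestinal HCT-8 cells were infected with C. parvum sporozoites, one sporozoite per host cell. Inhibitor was added at varying concentrations at the time of infection. Parasites present were counted 24 h after infection.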

Toxoplasma gondii = test: Antiparasitic activity against Toxoplasma gondii infected in human fibroblasts assessed as reduction of parasite invasion; assay type: functional, organism-based
[4] = molecular target: T1, Calmodulin-domain protein kinase 1 (Toxoplasma gondii, UniProt Q9BJF5); assay type: cell-free, Plasma
T1 sequence (Q9BJF5 whole entry): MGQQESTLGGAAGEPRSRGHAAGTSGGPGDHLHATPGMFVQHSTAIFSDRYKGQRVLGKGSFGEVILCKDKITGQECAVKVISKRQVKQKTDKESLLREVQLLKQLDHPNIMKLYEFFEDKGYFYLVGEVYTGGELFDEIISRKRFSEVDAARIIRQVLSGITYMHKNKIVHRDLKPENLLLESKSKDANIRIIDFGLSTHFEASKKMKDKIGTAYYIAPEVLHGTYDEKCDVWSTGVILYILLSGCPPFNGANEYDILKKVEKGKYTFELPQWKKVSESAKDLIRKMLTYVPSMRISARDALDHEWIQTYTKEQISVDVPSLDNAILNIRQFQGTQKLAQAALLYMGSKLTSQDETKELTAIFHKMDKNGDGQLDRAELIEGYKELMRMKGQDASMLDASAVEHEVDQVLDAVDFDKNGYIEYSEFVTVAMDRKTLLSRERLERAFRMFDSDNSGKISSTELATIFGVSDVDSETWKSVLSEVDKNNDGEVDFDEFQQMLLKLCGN

| Compound | Activity [1] | Activity (HCC 2998) | Activity (SF-539) | Activity (HL-60) | Activity (Cryptosporidium parvum [2]) | Activity (Cryptosporidium parvum [3]) | Activity (Toxoplasma gondii) | IC50 [4] [µM] |
| --- | --- | --- | --- | --- | --- | --- | --- | --- |
| CS(=O)(=O)N1CCC(n2nc(Cc3cccc4ccccc34)c3c(N)ncnc32)CC1 | Non-toxic | Non-toxic | Non-toxic | Non-toxic | – | – | – | – |
| CC(C)c1cccc(-c2nn(C(C)C)c3ncnc(N)c23)c1 | Non-toxic | Non-toxic | Non-toxic | Non-toxic | – | – | – | – |
| CC(C)n1nc(Cc2cccc3ccccc23)c2c(N)ncnc21 | Non-toxic | Non-toxic | Non-toxic | Non-toxic | Dose-dependent effect | Dose-dependent effect | Active | – |
| CC(C)n1nc(-c2ccc(Cl)c(Cl)c2)c2c(N)ncnc21 | Non-toxic | Non-toxic | Non-toxic | Non-toxic | – | – | – | – |
| CCOc1ccc2cc(-c3nn(C(C)C)c4ncnc(N)c34)ccc2c1 | Non-toxic | Non-toxic | Non-toxic | Non-toxic | – | – | – | – |
| CCN1CCC(CCn2nc(Cc3cccc4ccccc34)c3c(N)ncnc32)CC1 | Non-toxic | Non-toxic | Non-toxic | Non-toxic | – | – | – | – |
| CC(C)n1nc(-c2ccc3ccccc3c2)c2c(N)ncnc21 | Non-toxic | Non-toxic | Non-toxic | Non-toxic | – | – | – | – |
| CC(C)n1nc(-c2ccc3c(c2)sc2ccccc23)c2c(N)ncnc21 | – | – | – | – | – | – | – | > 3 |
| CCN1CCC(Cn2nc(Cc3cccc4ccccc34)c3c(N)ncnc32)CC1 | Non-toxic | Non-toxic | Non-toxic | Non-toxic | – | – | – | – |
| CCN1CCC(n2nc(Cc3cccc4ccccc34)c3c(N)ncnc32)CC1 | Non-toxic | Non-toxic | Non-toxic | Non-toxic | – | – | – | – |
| Nc1ncnc2c1c(Cc1cccc3ccccc13)nn2CC1CCNCC1 | Non-toxic | Non-toxic | Non-toxic | Non-toxic | – | – | – | – |
| CC(C)n1nc(-c2cnc3ccccc3c2)c2c(N)ncnc21 | Non-toxic | Non-toxic | Non-toxic | Non-toxic | – | – | – | – |
| COc1ccc2cc(-c3nn(C(C)C)c4ncnc(N)c34)ccc2c1 | Non-toxic | Non-toxic | Non-toxic | Non-toxic | – | – | – | – |
| CC(C)(C)n1nc(Cc2cccc3ccccc23)c2c(N)ncnc21 | Non-toxic | Non-toxic | Non-toxic | Non-toxic | – | – | – | – |
| CC(C)(C)n1nc(-c2ccc3ccccc3c2)c2c(N)ncnc21 | Non-toxic | Non-toxic | Non-toxic | Non-toxic | Dose-dependent effect | Dose-dependent effect | Active | – |
| CC(C)(C)n1nc(-c2cccc3ccccc23)c2c(N)ncnc21 | Non-toxic | Non-toxic | Non-toxic | Non-toxic | Dose-dependent effect | Dose-dependent effect | – | – |
